Laboratory results taken from ChEMBL document CHEMBL4825676, “Design and biological evaluation of cinnamic and phenylpropionic amide derivatives as novel dual inhibitors of HIV-1 protease and reverse transcriptase” (Eur J Med Chem, 2021).

Key:
[1] = tested on: Human immunodeficiency virus 1; test: Antiviral activity against HIV1 NL4-3 Env-deficient VSV-G pseudotyped virus infected in human SUP-T1 cells assessed as inhibition of late stage viral production when host cells were infected with compound pretreated viral particles at 10 uM measured after 48 hrs by luciferase assay relative to control; assay type: functional; details: Human immunodeficiency virus 1, NL4-3, SUP-T1
Summary of the method: (§1)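 Late-stage assay: VSV-G pseudotyped HIV-1 was made by co-transfecting 293T cells with pNL4-3-E⁻R⁻ (or DRV-resistant variants) plus pHCMV-G. Inhibitors in DMSO were added to the medium 5 h post-transfection. After 48 h at 37 °C, supernatant virus infected SupT1 cells for 48 h, and luciferase was read in the newly infected cells. Quintuplicate; inhibition at one fixed concentration and EC50.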

[2] = tested on: Human immunodeficiency virus 1; test: Antiviral activity against HIV1 NL4-3 VSV-G pseudotyped virus infected in human SUP-T1 cells assessed as inhibition of early stage viral production at 10 uM measured after 48 hrs by luciferase assay relative to control; assay type: functional; details: Human immunodeficiency virus 1, NL4-3, SUP-T1
Summary of the method: (§2)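 Early-stage assay: SupT1 cells (1 × 10⁵/mL) were infected with VSV-G-pseudotyped HIV-1(NL4-3), and compounds were added afterward, with final DMSO held at 1% (v/v). After 48 h the cells were lysed and firefly luciferase activity was measured. Quintuplicate; inhibition at one fixed concentration and EC50.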

[3] = biological target: Human immunodeficiency virus type 1 protease (Human immunodeficiency virus 1, UniProt Q72874); test: Inhibition of wild type HIV1 protease expressed in Escherichia coli using Arg-Glu (EDANS)-Ser-Gln-Asn-Tyr-Pro-Ile-Val-Gln-Lys(DABCYL)-Arg as substrate preincubated for 20 to 30 mins followed by substrate addition and measured for 10 mins by FRET assay
Summary of the method: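 Recombinant HIV-1 PR was expressed in E. coli and purified. It was mixed with inhibitor (DMSO stock) for 20–30 min at room temperature before addition of the EDANS/DABCYL-labelled peptide. Buffer: 0.1 M sodium acetate, 1 M NaCl, 1 mM EDTA, 1 mM DTT, 2% DMSO, 1 mg/mL BSA, pH 4.7. Triplicate; mean of three independent experiments.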

[4] = biological target: Human immunodeficiency virus type 1 reverse transcriptase (Human immunodeficiency virus 1, UniProt Q72547); test: Inhibition of wild type HIV-1 NL4-3 reverse transcriptase using random mRNA as template and GADPH as primer measured at 42 degreeC for 5 mins, 95 degreeC for 10sec and 60 degreeC for 60 sec by qRT-PCR analysis
[5] = tested on: Human immunodeficiency virus 1; test: Antiviral activity against HIV1 NL4-3 Env-deficient VSV-G pseudotyped virus infected in human SUP-T1 cells assessed as inhibition of late stage viral production when host cells were infected with compound pretreated viral particles measured after 48 hrs by luciferase assay; assay type: functional, organism-based; details: Human immunodeficiency virus 1, NL4-3, SUP-T1; summary of the method: as §1
[6] = tested on: Human immunodeficiency virus 1; test: Antiviral activity against HIV1 NL4-3 VSV-G pseudotyped virus infected in human SUP-T1 cells assessed as inhibition of early stage viral production measured after 48 hrs by luciferase assay; assay type: functional, organism-based; details: Human immunodeficiency virus 1, NL4-3, SUP-T1, 48 h; summary of the method: as §2
[7] = Ratio of antiviral activity against HIV1 NL4-3 Env-deficient VSV-G pseudotyped virus infected in human SUP-T1 cells assessed as inhibition of late stage viral production when host cells were infected with compound pretreated viral particles to antiviral activity against HIV1 NL4-3 VSV-G pseudotyped virus infected in human SUP-T1 cells assessed as inhibition of early stage viral production; assay type: functional, Human immunodeficiency virus 1
Summary of the method: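 Ratio taken from single-round VSV-G pseudotyped HIV-1(NL4-3) luciferase assays in SupT1 cells (quintuplicate). It is late-stage inhibition (compound given to producer 293T cells after transfection) divided by early-stage inhibition (compound added after SupT1 infection), or the reverse.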

Row | Structure (SMILES) | IC50 [3] | IC50 [4] | also measured
1 | CC(C)CN(C[C@@H](O)[C@H](Cc1ccccc1)NC(=O)O[C@H]1CO[C@H]2OCC[C@H]21)S(=O)(=O)c1ccc(N)cc1 |  |  | inhibition at 10 µM [1]: 99%; inhibition at 10 µM [2]: 2%
2 | COc1ccc(S(=O)(=O)N(C[C@@H](O)[C@H](Cc2ccccc2)NC(=O)/C=C/c2ccc(O)c(O)c2)C(C)C)cc1 | 54 nM | 53.5 nM | 
3 | COc1cc(/C=C/C(=O)N[C@@H](Cc2ccccc2)[C@H](O)CN(CC(C)C)S(=O)(=O)c2ccc(N)cc2)cc(OC)c1O | 144 nM | 1.5 nM | EC50 [5]: 37400 nM; inhibition at 10 µM [1]: 30%; EC50 [6]: 68000 nM; inhibition at 10 µM [2]: 14%; Ratio [7]: 2.14
4 | COc1ccc(S(=O)(=O)N(CC(C)C)C[C@@H](O)[C@H](Cc2ccccc2)NC(=O)CCc2cc(OC)c(O)cc2OC)cc1 | 104 nM | 73 nM | 
5 | COc1ccc(S(=O)(=O)N(C[C@@H](O)[C@H](Cc2ccccc2)NC(=O)/C=C/c2ccc(O)c(O)c2)C2CC2)cc1 | 19.5 nM | 31.5 nM | 
6 | COc1ccc(S(=O)(=O)N(C[C@@H](O)[C@H](Cc2ccccc2)NC(=O)CCc2ccc(O)c(OC)c2)C2CC2)cc1 | 32.5 nM | 285 nM | 
7 | CC(C)CN(C[C@@H](O)[C@H](Cc1ccccc1)NC(=O)CCc1ccc(O)c(O)c1)S(=O)(=O)c1ccc(N)cc1 | 0.56 nM | 9.5 nM | 
8 | O=C1Nc2ccc(Cl)cc2[C@@](C#CC2CC2)(C(F)(F)F)O1 [EFAVIRENZ] |  |  | inhibition at 10 µM [1]: 15%; inhibition at 10 µM [2]: 85%
9 | COc1ccc(S(=O)(=O)N(C[C@@H](O)[C@H](Cc2ccccc2)NC(=O)/C=C/c2ccc(O)c(OC)c2)C2CC2)cc1 | 97.6 nM | 43.5 nM | 
10 | COc1ccc(S(=O)(=O)N(CC(C)C)C[C@@H](O)[C@H](Cc2ccccc2)NC(=O)CCc2cc(OC)c(O)cc2OC)cn1 | 42.2 nM | 2.97 nM | 
11 | CCCN(C[C@@H](O)[C@H](Cc1ccccc1)NC(=O)/C=C/c1ccc(O)c(O)c1)S(=O)(=O)c1ccc(OC)cc1 | 2.55 nM | 53.5 nM | 
12 | COc1cc(/C=C/C(=O)N[C@@H](Cc2ccccc2)[C@H](O)CN(CC(C)C)S(=O)(=O)c2ccc(SC)cc2)cc(OC)c1O | 65.1 nM | 51.5 nM | 
13 | COc1ccc(S(=O)(=O)N(CC(C)C)C[C@@H](O)[C@H](Cc2ccccc2)NC(=O)CCc2ccc(O)c(O)c2)cc1 | 0.39 nM | 3.5 nM | 
14 | COc1ccc(S(=O)(=O)N(CC(C)C)C[C@@H](O)[C@H](Cc2ccccc2)NC(=O)CCc2ccc(O)c(OC)c2)cn1 | 0.16 nM | 241 nM | 
15 | COc1ccc(S(=O)(=O)N(C[C@@H](O)[C@H](Cc2ccccc2)NC(=O)CCc2cc(OC)c(O)cc2OC)C2CC2)cc1 | 161 nM | 9 nM | 
16 | COc1ccc(S(=O)(=O)N(CC(C)C)C[C@@H](O)[C@H](Cc2ccccc2)NC(=O)/C=C/c2cc(OC)c(O)c(OC)c2)cc1 | 13.1 nM | 125 nM | 
17 | COc1ccc(S(=O)(=O)N(CC(C)C)C[C@@H](O)[C@H](Cc2ccccc2)NC(=O)/C=C/c2ccc(O)c(OC)c2)cn1 | 2.42 nM | 124 nM | 
18 | COc1ccc(S(=O)(=O)N(C[C@@H](O)[C@H](Cc2ccccc2)NC(=O)CCc2ccc(O)c(O)c2)C2CC2)cc1 | 4.04 nM | 45.5 nM | 
19 | COc1cc(/C=C/C(=O)N[C@@H](Cc2ccccc2)[C@H](O)CN(CC(C)C)S(=O)(=O)c2ccc(SC)cc2)ccc1O | 15.8 nM | 99.5 nM | 
20 | CCCN(C[C@@H](O)[C@H](Cc1ccccc1)NC(=O)CCc1cc(OC)c(O)cc1OC)S(=O)(=O)c1ccc(OC)cc1 | 86.4 nM | 6.5 nM | 
21 | COc1ccc(S(=O)(=O)N(C[C@@H](O)[C@H](Cc2ccccc2)NC(=O)/C=C/c2cc(OC)c(O)c(OC)c2)C(C)C)cc1 | 527 nM | 199 nM | 
22 | COc1ccc(S(=O)(=O)N(CC(C)C)C[C@@H](O)[C@H](Cc2ccccc2)NC(=O)/C=C/c2ccc(O)c(O)c2)cn1 | 2.86 nM | 35.5 nM | 

Row | Structure (SMILES) | IC50 [3] | IC50 [4] | also measured
23 | COc1ccc(S(=O)(=O)N(CC(C)C)C[C@@H](O)[C@H](Cc2ccccc2)NC(=O)/C=C/c2cc(OC)c(O)c(OC)c2)cn1 | 69.5 nM | 11.5 nM | 
24 | COc1cc(CCC(=O)N[C@@H](Cc2ccccc2)[C@H](O)CN(CC(C)C)S(=O)(=O)c2ccc(SC)cc2)c(OC)cc1O | 89.8 nM | 60.7 nM | 
25 | COc1cc(CCC(=O)N[C@@H](Cc2ccccc2)[C@H](O)CN(CC(C)C)S(=O)(=O)c2ccc(SC)cc2)ccc1O | 7.73 nM | 3.5 nM | 
26 | CCCN(C[C@@H](O)[C@H](Cc1ccccc1)NC(=O)/C=C/c1ccc(O)c(OC)c1)S(=O)(=O)c1ccc(OC)cc1 | 24.1 nM | 106 nM | 
27 | COc1ccc(S(=O)(=O)N(C[C@@H](O)[C@H](Cc2ccccc2)NC(=O)CCc2ccc(O)c(O)c2)C(C)C)cc1 | 1.47 nM | 20.5 nM | 
28 | CC(C)CN(C[C@@H](O)[C@H](Cc1ccccc1)NC(=O)/C=C/c1ccc(O)c(O)c1)S(=O)(=O)c1ccc(N)cc1 | 0.2 nM | 7.5 nM | 
29 | COc1ccc(S(=O)(=O)N(C[C@@H](O)[C@H](Cc2ccccc2)NC(=O)CCc2cc(OC)c(O)cc2OC)C(C)C)cc1 | 70.1 nM | 299 nM | 
30 | COc1ccc(S(=O)(=O)N(CC(C)C)C[C@@H](O)[C@H](Cc2ccccc2)NC(=O)/C=C/c2ccc(O)c(OC)c2)cc1 | 2.93 nM | 146 nM | 
31 | COc1ccc(S(=O)(=O)N(CC(C)C)C[C@@H](O)[C@H](Cc2ccccc2)NC(=O)/C=C/c2ccc(O)c(O)c2)cc1 | 0.16 nM | 40.8 nM | 
32 | CSc1ccc(S(=O)(=O)N(CC(C)C)C[C@@H](O)[C@H](Cc2ccccc2)NC(=O)/C=C/c2ccc(O)c(O)c2)cc1 | 16.2 nM | 21.5 nM | 
33 | COc1cc(CCC(=O)N[C@@H](Cc2ccccc2)[C@H](O)CN(CC(C)C)S(=O)(=O)c2ccc(N)cc2)ccc1O | 0.58 nM | 31.5 nM | 
34 | COc1cc(/C=C/C(=O)N[C@@H](Cc2ccccc2)[C@H](O)CN(CC(C)C)S(=O)(=O)c2ccc(N)cc2)ccc1O | 3.09 nM | 43.5 nM | 
35 | COc1cc(CCC(=O)N[C@@H](Cc2ccccc2)[C@H](O)CN(CC(C)C)S(=O)(=O)c2ccc(N)cc2)c(OC)cc1O | 68.9 nM | 113 nM | 
36 | COc1ccc(S(=O)(=O)N(C[C@@H](O)[C@H](Cc2ccccc2)NC(=O)/C=C/c2ccc(O)c(OC)c2)C(C)C)cc1 | 98.8 nM | 87.5 nM | 
37 | CCCN(C[C@@H](O)[C@H](Cc1ccccc1)NC(=O)/C=C/c1cc(OC)c(O)c(OC)c1)S(=O)(=O)c1ccc(OC)cc1 | 36.7 nM | 90.5 nM | 
38 | COc1ccc(S(=O)(=O)N(CC(C)C)C[C@@H](O)[C@H](Cc2ccccc2)NC(=O)CCc2ccc(O)c(OC)c2)cc1 | 1.1 nM | 206 nM | 
39 | CCCN(C[C@@H](O)[C@H](Cc1ccccc1)NC(=O)CCc1ccc(O)c(O)c1)S(=O)(=O)c1ccc(OC)cc1 | 0.54 nM | 7.5 nM | 
40 | COc1ccc(S(=O)(=O)N(C[C@@H](O)[C@H](Cc2ccccc2)NC(=O)/C=C/c2cc(OC)c(O)c(OC)c2)C2CC2)cc1 | 294 nM | 33.5 nM | 
41 | CCCN(C[C@@H](O)[C@H](Cc1ccccc1)NC(=O)CCc1ccc(O)c(OC)c1)S(=O)(=O)c1ccc(OC)cc1 | 1.7 nM | 234 nM | 
42 | COc1ccc(S(=O)(=O)N(C[C@@H](O)[C@H](Cc2ccccc2)NC(=O)CCc2ccc(O)c(OC)c2)C(C)C)cc1 | 9.56 nM | 40.5 nM | 
43 | CSc1ccc(S(=O)(=O)N(CC(C)C)C[C@@H](O)[C@H](Cc2ccccc2)NC(=O)CCc2ccc(O)c(O)c2)cc1 | 2.02 nM | 0.43 nM | EC50 [5]: 2310 nM; inhibition at 10 µM [1]: 97%; EC50 [6]: 8320 nM; inhibition at 10 µM [2]: 68%; Ratio [7]: 1.43
44 | COc1ccc(S(=O)(=O)N(CC(C)C)C[C@@H](O)[C@H](Cc2ccccc2)NC(=O)CCc2ccc(O)c(O)c2)cn1 | 0.081 nM | 2.5 nM | 
